{"source": "ChEMBL document CHEMBL4680124", "about": "“2-Styryl-4-aminoquinazoline derivatives as potent DNA-cleavage, p53-activation and in vivo effective anticancer agents” (Eur J Med Chem, 2020)", "key": {"[1]": {"assay": "Induction of mitochondria membrane potential loss in human MGC-803 cells assessed as increase in green fluorescence at 0.5 uM incubated 24 hrs by JC-1 probe based flow cytometry analysis (reference value: 4.67%)", "type": "functional"}, "MGC-803 [2]": {"tested_on": "MGC-803", "assay": "Induction of apoptosis in human MGC-803 cells assessed as viable cells at 1 uM measured after 24 hrs by Annexin-V/propidium iodide staining-based flow cytometric analysis (Rvb =92.2 %)", "settings": "MGC-803, 24 h"}, "[3]": {"assay": "Induction of mitochondria membrane potential loss in human MGC-803 cells assessed as increase in green fluorescence at 1 uM incubated 24 hrs by JC-1 probe based flow cytometry analysis (reference value: 4.67%)", "type": "functional"}, "MGC-803 [4]": {"tested_on": "MGC-803", "assay": "Induction of apoptosis in human MGC-803 cells assessed as increase in CDK4 protein expression upto 2.5 uM incubated for 24 hrs by Western blot analysis", "type": "functional, cell-based", "settings": "dose microM <=2.5, time 24.0 hrs", "summary_of_the_method": "(§1)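 MGC-803 cells (2×10^6) cultured overnight, then exposed 24 h to 0.5, 1.0 or 2.5 μM, or 5.0 μM for the reference agent. Lysates were resolved by SDS-PAGE, transferred to PVDF and probed with primary antibodies. Detection used AP-linked anti-rabbit IgG and ECL. β-actin served as loading control.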"}, "MGC-803 [5]": {"tested_on": "MGC-803", "assay": "Induction of apoptosis in human MGC-803 cells assessed as necrotic cells at 0.5 uM measured after 24 hrs by Annexin-V/propidium iodide staining-based flow cytometric analysis (Rvb =6.05%)"}, "MGC-803 [6]": {"tested_on": "MGC-803", "assay": "Cell cycle arrest in human MGC-803 cells assessed as accumulation at G1 phase at 0.25 uM after 48 hrs by propidium iodide staining-based flow cytometric analysis (reference value: 46.96 %)", "type": "functional"}, "DNA": {"tested_on": "DNA", "assay": "Binding affinity to Escherichia coli pBR322 DNA assessed as intercalation upto 100 uM by agarose gel electrophoresis assay", "type": "nucleic-acid assay", "settings": "dose microM <=100", "summary_of_the_method": "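pBR322 plasmid DNA incubated with compound at 50, 100 or 200 µM for 3 h in TAE buffer. Reaction stopped with loading buffer. Run on 1% agarose gel, stained with ethidium bromide, imaged under UV transillumination. Lane controls: DNA with 1% DMSO (negative), DNA with EB (positive).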"}, "MGC-803 [7]": {"tested_on": "MGC-803", "assay": "Cell cycle arrest in human MGC-803 cells assessed as accumulation at G2/M phase at 0.125 uM after 48 hrs by propidium iodide staining-based flow cytometric analysis (reference value: 7.94%)", "type": "functional"}, "MGC-803 [8]": {"tested_on": "MGC-803", "assay": "Antitumor activity against human MGC-803 cells xenografted in BALB/C nude mouse assessed as tumor growth inhibition at 10 mg/kg, ip administered every 2 days and measured 3 times per week for 16 days", "type": "functional", "design": "scale not given: the % may be the effect or the level left", "settings": "time 16 day", "summary_of_the_method": "(§2)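 Male BALB/c nude mice, 6 weeks old, given 5×10^6 MGC-803 cells s.c. in the flank. When tumors reached about 80 mm3, mice were randomized (n = 6/group) and dosed i.p. every 2 days. Vehicle was 5% DMSO in saline. Drug solutions were 1.0 or 2.0 mg/mL (DMSO/saline). Tumor length and width plus body weight were measured three times weekly; volume = lw²/2. Mean ± SD.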"}, "MGC-803 [9]": {"tested_on": "MGC-803", "assay": "Cell cycle arrest in human MGC-803 cells assessed as accumulation at G2/M phase at 0.5 uM after 48 hrs by propidium iodide staining-based flow cytometric analysis (reference value: 7.94%)", "type": "functional"}, "MGC-803 [10]": {"tested_on": "MGC-803", "assay": "Induction of apoptosis in human MGC-803 cells assessed as necrotic cells at 2.5 uM measured after 24 hrs by Annexin-V/propidium iodide staining-based flow cytometric analysis (Rvb =6.05%)"}, "MGC-803 [11]": {"tested_on": "MGC-803", "assay": "Cytotoxicity against human MGC-803 cells expressing mutant type p53 assessed as reduction in cell viability preincubated for 48 hrs and measured after 4 hrs by MTT assay", "type": "functional, cell-based"}, "MGC-803 [12]": {"tested_on": "MGC-803", "assay": "Induction of apoptosis in human MGC-803 cells assessed as increase in p21 protein expression upto 2.5 uM incubated for 24 hrs by Western blot analysis", "type": "functional, cell-based", "settings": "dose microM <=2.5, time 24.0 hrs", "summary_of_the_method": "as §1"}, "MGC-803 [13]": {"tested_on": "MGC-803", "assay": "Induction of apoptosis in human MGC-803 cells assessed as early apoptotic cells at 0.5 uM measured after 24 hrs by Annexin-V/propidium iodide staining-based flow cytometric analysis (Rvb =0.84%)"}, "MGC-803 [14]": {"tested_on": "MGC-803", "assay": "Induction of DNA damage in human MGC-803 cells assessed as increase in p-p53 level at 2.5 uM measured after 24 hrs by Western blot analysis", "type": "functional, cell-based", "summary_of_the_method": "(§3)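 MGC-803 cells (2×10^6) plated overnight, then treated for 24 h at 0.5, 1.0 or 2.5 µM (test agent) or 5.0 µM (comparator). Whole-cell lysates separated by SDS-PAGE, transferred to PVDF and probed with primary antibodies. AP-linked anti-rabbit IgG, ECL detection, β-actin loading control. Representative of three experiments.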"}, "MGC-803 [15]": {"tested_on": "MGC-803", "assay": "Induction of DNA damage in human MGC-803 cells assessed as increase in gamma H2AX at 2.5 uM measured after 24 hrs by Western blot analysis", "type": "functional, cell-based", "summary_of_the_method": "as §3"}, "MGC-803 [16]": {"tested_on": "MGC-803", "assay": "Antitumor activity against human MGC-803cells xenografted in BALB/C nude mouse assessed as reduction in tumor volume at 20 mg/kg, ip administered every 2 days and measured 3 times per week", "type": "functional, organism-based", "settings": "time 2.0 day", "summary_of_the_method": "as §2"}, "MGC-803 [17]": {"tested_on": "MGC-803", "assay": "Cell cycle arrest in human MGC-803 cells assessed as accumulation at G1 phase at 0.5 uM after 48 hrs by propidium iodide staining-based flow cytometric analysis (reference value: 46.96 %)", "type": "functional"}, "MGC-803 [18]": {"tested_on": "MGC-803", "assay": "Cell cycle arrest in human MGC-803 cells assessed as accumulation at G2/M phase at 0.25 uM after 48 hrs by propidium iodide staining-based flow cytometric analysis (reference value: 7.94%)", "type": "functional"}, "T-24": {"tested_on": "T-24", "assay": "Cytotoxicity against human T-24 cells […] assessed as reduction in cell viability preincubated for 48 hrs and measured after 4 hrs by MTT assay", "type": "functional, cell-based"}, "MGC-803 [19]": {"tested_on": "MGC-803", "assay": "Induction of intracellular Ca+ level in human MGC-803 cells at 0 to 2.5 uM after 24 hrs by fluo-3 AM dye based flow cytometric analysis", "type": "functional, cell-based", "settings": "dose 0-2.5 µM", "summary_of_the_method": "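MGC-803 cells in six-well plates exposed 24 h to 0.5, 1.0 or 2.5 μM. Cells were harvested, washed in cold PBS and loaded with Fluo-3 AM for 30 min at 37 in the dark. After three PBS washes, intracellular Ca2+ fluorescence was read by flow cytometry. Three independent experiments.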"}, "MGC-803 [20]": {"tested_on": "MGC-803", "assay": "Induction of apoptosis in human MGC-803 cells assessed as late apoptotic cells at 1 uM measured after 24 hrs by Annexin-V/propidium iodide staining-based flow cytometric analysis (Rvb =0.93%)"}, "[21]": {"assay": "Induction of mitochondria membrane potential loss in human MGC-803 cells assessed as increase in green fluorescence at 2.5 uM incubated 24 hrs by JC-1 probe based flow cytometry analysis (reference value: 4.67%)", "type": "functional"}}, "note": "Active and inactive are the calls of the source. The calls are words filed in the database; no cut-off is given here."}
{"smiles": "NCCCCNc1nc(/C=C/c2ccc([N+](=O)[O-])cc2)nc2ccccc12", "values": [{"measurement": "Activity", "setting": "[1]", "value": 8.91, "unit": "%"}, {"measurement": "viability at 1 µM", "setting": "MGC-803 [2]", "value": 55.3, "unit": "%"}, {"measurement": "Activity", "setting": "[3]", "value": 13.9, "unit": "%"}, {"measurement": "Activity", "setting": "MGC-803 [4]", "value": "Active"}, {"measurement": "Activity", "setting": "MGC-803 [5]", "value": 8.13, "unit": "%"}, {"measurement": "Activity", "setting": "MGC-803 [6]", "value": 7.66, "unit": "%"}, {"measurement": "Activity", "setting": "DNA", "value": "Active"}, {"measurement": "Activity", "setting": "MGC-803 [7]", "value": 18.16, "unit": "%"}, {"measurement": "Activity", "setting": "MGC-803 [8]", "value": 35.9, "unit": "%"}, {"measurement": "Activity", "setting": "MGC-803 [9]", "value": 72.67, "unit": "%"}, {"measurement": "Activity", "setting": "MGC-803 [10]", "value": 1.27, "unit": "%"}, {"measurement": "IC50", "setting": "MGC-803 [11]", "value": 1730, "unit": "nM"}, {"measurement": "Activity", "setting": "MGC-803 [12]", "value": "Active"}, {"measurement": "Activity", "setting": "MGC-803 [13]", "value": 14, "unit": "%"}, {"measurement": "Activity", "setting": "MGC-803 [14]", "value": "Active"}, {"measurement": "Activity", "setting": "MGC-803 [15]", "value": "Active"}, {"measurement": "Activity", "setting": "MGC-803 [16]", "value": "Active"}, {"measurement": "Activity", "setting": "MGC-803 [17]", "value": 1.44, "unit": "%"}, {"measurement": "Activity", "setting": "MGC-803 [18]", "value": 55.43, "unit": "%"}, {"measurement": "IC50", "setting": "T-24", "value": 1790, "unit": "nM"}, {"measurement": "Activity", "setting": "MGC-803 [19]", "value": "Active"}, {"measurement": "Activity", "setting": "MGC-803 [20]", "value": 16, "unit": "%"}, {"measurement": "Activity", "setting": "[21]", "value": 22.6, "unit": "%"}]}
